Compounds with a hit are over-represented: about 3.5% of the library has one in this group of screens.
FGF22 binding: FGF22 (human) thermal shift binding; Q9HCT0; recombinant FGF22 thermal shift, SYPRO orange fluorescence; percent of sucrose octasulfate shift, DMSO zero; activity (Tm shift, normalised), % at 9.99 µM; 1.5% of 340,000 active;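 active = mean Tm shift, scaled 0 neutral to 100 positive control, at about 1.3% or above, every replicate too, limit read from the data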
Env fusion inh: inhibitors of HIV Env-mediated cell fusion; HeLa-JRFL Env/CEM21 cell fusion, luciferase; inhibition, % at 12.3 µM; 1.1% of 360,000 active;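 active = mean replicate inhibition score of at least 50 and every replicate individually at or above 50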;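 note: 0% = plate neutral controls and 100% = maraviroc near 300 nM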
Cneo AK release: Cryptococcus neoformans lysis via adenylate kinase release | C. neoformans lysis, adenylate kinase release luminescence, 4 h; normalised: neutral wells 0, clomiphene wells 100 | lysis activity, % at 15 µM | 0.2% of 360,000 active | AID 651654;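 active = mean lysis activity across replicates of at least 80%, whatever share of replicates individually reach that level; inactive = mean lysis activity below 80%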
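Material – Cryptococcus neoformans yeast cells · Quantity – 5 × 10^6 yeast cells/mL · Buffer or medium – YPD medium · Compound – single dose · Timing – 4 h static compound exposure, 37 °C, read 1 h post-reagent · Signal – adenylate kinase release luminescence · Read-out basis – lysis from increased AK signal · Benchmarks – Clomiphene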
Ecoli rRNA inh: inhibits bacterial ribosomal RNA function over humanized ribosomes; E. coli WT GFP vs humanized-ribosome RFP mutants, fluorescence, 24 h; stronger effect = lower value; DMSO median 0, no signal -100; GFP signal change (wild-type ribosome), % (test concentration not listed); 1.6% of 350,000 active;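 active = significant combined selectivity score with lowered wild-type GFP, culture density cut under 30%, mutant RFP and density less affected; inactive = any of these conditions unmet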
ERAP1 HTS inh: inhibitors of human ERAP1 aminopeptidase | 0.15% of 340,000 active | Q9NZ08 | recombinant ERAP1, Leu-AMC fluorescence, 60 min | inhibition, % at 10.7 µM;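 active = mean replicate inhibition of at least 30%, or all replicates individually reaching that 30% level; inactive = mean below 30% and not every replicate reaching it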;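 note: 0% = neutral control wells and 100% = L-leucinethiol positive control wells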
Target sequence (Q9NZ08 whole entry, looked up): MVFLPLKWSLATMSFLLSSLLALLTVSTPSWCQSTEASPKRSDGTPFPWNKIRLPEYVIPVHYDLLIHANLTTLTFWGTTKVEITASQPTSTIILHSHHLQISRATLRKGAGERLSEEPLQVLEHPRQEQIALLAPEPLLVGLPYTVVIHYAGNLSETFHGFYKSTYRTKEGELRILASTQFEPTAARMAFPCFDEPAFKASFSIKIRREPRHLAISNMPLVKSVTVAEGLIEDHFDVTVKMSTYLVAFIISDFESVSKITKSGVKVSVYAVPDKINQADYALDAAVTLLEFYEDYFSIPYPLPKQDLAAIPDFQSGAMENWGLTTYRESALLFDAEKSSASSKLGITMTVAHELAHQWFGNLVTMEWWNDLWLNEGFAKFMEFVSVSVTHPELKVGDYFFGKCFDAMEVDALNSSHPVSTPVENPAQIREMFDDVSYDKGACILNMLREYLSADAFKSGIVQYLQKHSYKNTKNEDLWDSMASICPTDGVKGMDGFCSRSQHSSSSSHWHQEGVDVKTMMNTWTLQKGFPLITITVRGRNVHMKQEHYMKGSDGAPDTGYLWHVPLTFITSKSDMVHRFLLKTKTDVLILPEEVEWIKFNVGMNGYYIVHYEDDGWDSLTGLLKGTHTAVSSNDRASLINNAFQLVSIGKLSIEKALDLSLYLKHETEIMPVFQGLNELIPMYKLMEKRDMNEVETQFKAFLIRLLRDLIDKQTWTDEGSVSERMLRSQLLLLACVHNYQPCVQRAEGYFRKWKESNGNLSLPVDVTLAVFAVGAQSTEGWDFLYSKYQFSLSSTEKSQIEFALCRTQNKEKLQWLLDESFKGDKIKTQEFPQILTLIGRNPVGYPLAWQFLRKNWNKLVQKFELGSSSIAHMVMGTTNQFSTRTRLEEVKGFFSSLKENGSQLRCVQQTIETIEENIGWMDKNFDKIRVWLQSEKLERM
PGC1a acetyl inh: PGC1a acetylation modulation, inhibitor mode; U2OS PGC1a acetylation, AlphaScreen anti-acetyl-lysine; with virally co-expressed GCN5 acetyltransferase; inhibition, % at 15.6 µM; 0.17% of 350,000 active; AID 651687;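 active = every replicate shows inhibition of at least 40%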;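 note: 0% = neutral control wells and 100% = positive control wells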
Active calls of the source: *; . = no result shown; [ ] = another dose, or the depositor's remark.

SMILES | FGF22 binding | Env fusion inh | Cneo AK release | Ecoli rRNA inh | ERAP1 HTS inh | PGC1a acetyl inh
CCOC(=O)c1cnc(SC)nc1Oc1cccc(NC(=O)c2ccc(C)cc2)c1 | . | . | -0.3 | . | . | 0.0
C=CCn1nnnc1SCC(=O)Nc1cccc(C(F)(F)F)c1 | -0.2 | -19.2 | 0.7 | 3.1 | 103.0* | 1.2
COc1cccc(CN(Cc2ccccc2F)S(=O)(=O)c2ccc(S(=O)(=O)NCc3ccccc3)cc2)c1 | . | 67.9* | . | . | . | .
O=C1C(=Cc2cccs2)Oc2ccccc21 | . | -135.9 | -0.6 | -18.9* | 1.2 | -19.9
CN1c2ccc(Br)cc2[C@H]2[C@H](CCN2C(=O)Cc2cccnc2)[C@H]1CO | -0.3 | . | 4.6 | 1.4 | 0.3 | -5.6
NC(N)=NC(=O)c1nc(Cl)c(N)nc1N | -0.2 | -8.6 | -2.7 | 5.4 | 4.9 | -4.9
CN(c1cccc(NC(=O)c2ccc(N(C)S(=O)(=O)c3ccccc3)cc2)c1)S(C)(=O)=O | 0.1 | -7.8 | . | -17.1* | 2.7 | .
CS(=O)(=O)N1CCN(C(=O)c2cc(-c3cccnc3)nc3ccc(Cl)cc23)CC1 | 0.1 | 0.5 | . | 6.9 | 5.4 | 6.3
C[C@H]1CN([C@@H](C)CO)S(=O)(=O)c2ccc(C3=CCCC3)cc2O[C@H]1CN(C)Cc1ccccc1 | -0.2 | 56.7*[16.7 µM] | 13.2 | -21.9 | 2.8 | -20.9
O=S(=O)(c1ccc(N2CCN(S(=O)(=O)c3ccccc3)CC2)nc1)N1CCCC1 | 43.1* | -0.7 | -0.4 | 4.9 | -3.1 | 0.8
CC1CCN(C(=O)c2cc3ccccc3cc2O)CC1 | -0.3 | . | -1.3 | 11.6 | 0.5 | -1.1
O=C(Nc1ccc(Nc2ccccc2)cc1)N1CCOCC1 | . | -17.5 | -0.4 | . | . | -5.4
CC(C)NC(=O)Nc1ccc2c(c1)C(=O)N([C@@H](C)CO)C[C@@H](C)[C@H](CN(C)S(=O)(=O)c1ccccc1)O2 | -0.2 | . | -2.4 | -3.3 | -0.1 | 1.8
CCc1ccc2c(CN3CCC(C(=O)OC)CC3)cc(=O)oc2c1 | -0.3 | 10.0 | -0.6 | -21.9* | 0.1 | -0.9
C[C@@H]1CCCCO[C@@H](CN(C)S(=O)(=O)c2cccs2)[C@H](C)CN([C@@H](C)CO)C(=O)c2cc(NC(=O)Nc3ccc(F)cc3)ccc2O1 | 0.6 | -12.5[16.7 µM] | -3.5 | -1.6 | 1.1 | 0.7
Cc1ccc(C(=O)N2CCN(S(=O)(=O)c3ccc(C)cc3)CC2)cc1 | 0.0 | 9.1 | . | -4.2 | 2.8 | -11.2
C[C@H](CO)N1C[C@H](C)[C@@H](CN(C)Cc2ccc(Oc3ccccc3)cc2)Oc2ccc(NS(=O)(=O)c3cn(C)cn3)cc2CC1=O | -0.1 | -30.6[16.7 µM] | 109.6* | -34.7 | 2.4 | 12.2
CC(C)NCc1cccc([N+](=O)[O-])c1 | 0.1 | . | . | 14.6 | 8.7 | .
CC1=CC(C)(C)N(C(=O)c2ccccc2)c2ccc(C)cc21 | . | 94.2* | -0.1 | . | . | -13.4
N#Cc1ccc(-c2ccc(C3[C@@H]4CN(C(=O)Nc5ccc(C(F)(F)F)cc5)C[C@H]3N4)cc2)cc1 (stereo partly specified) | . | . | . | -60.2 | 0.5 | -4.6
Cc1ccc(NC(=O)CSc2ncc(S(=O)(=O)c3ccccc3)c(=O)[nH]2)cc1C | . | . | 2.8 | . | . | 12.4
O=C(CSc1nc2ccccc2[nH]1)NCc1ccc(F)cc1 | 43.0* | -5.1 | -1.3 | -17.9 | 2.0 | 1.8
COc1cc(OC)c(C(=O)OCC(=O)N(Cc2ccccc2)C(C)(C)C)cc1OC | -0.7 | -2.8 | . | -29.9* | 3.2 | 6.2
CC(C)CN(CC(C)C)C(=O)COn1nnc2ccc(S(=O)(=O)N3CCOCC3)cc21 | -0.1 | 5.5 | -1.4 | 5.2 | -1.2 | 0.1
CN(c1cccc(NS(=O)(=O)c2cccs2)c1)S(C)(=O)=O | . | 31.2 | 0.9 | . | . | 50.7*
SMILES | FGF22 binding | Env fusion inh | Cneo AK release | Ecoli rRNA inh | ERAP1 HTS inh | PGC1a acetyl inh
Cc1c(C(=O)N2CCN(c3ccccn3)CC2)cccc1[N+](=O)[O-] | 0.2 | -5.6 | . | 12.4 | -1.1 | 12.1
COc1ccccc1N1CCN(C(=O)CCC(=O)O)CC1 | 43.0* | 6.7 | 0.5 | 7.6 | -0.1 | -7.8
CCCCCOc1ccc(C(=O)NCCC(=O)NCCCC(=O)OCC)cc1 | -0.1 | -28.2 | . | -25.1* | -3.2 | 10.8
O=C(c1ccccc1)c1cccs1 | 43.2* | -103.5 | . | . | -1.2 | .
O=C(Nc1cccc(C(=O)O)c1)/C(=C\c1ccco1)NC(=O)c1ccccc1Cl | -0.3 | -1.9 | -0.2 | 26.4 | -29.7 | .
CCOP(=O)(OCC)c1nc(-c2ccccc2Cl)oc1N1CCOCC1 | 44.5* | 18.4 | -1.1 | 2.3 | -0.4 | -5.1

Screening results (PubChem)
